Active and inactive are the calls of the source. The rule behind the calls is not given here.
Legend:
MCF7 [1] = experiment: Cell cycle arrest in human MCF7 cells assessed as accumulation at G2/M phase at 1 uM after 48 hrs by propidium iodide staining based flow cytometry (reference value: 13.05%); assay type: functional
Summary of the method: (§1)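 MCF-7 cells, 5 × 10^4 per well, seeded overnight, then exposed to 0.125–1 μM compound, or DMSO, for 48 h. Ethanol-fixed (70%, −20 °C, 12 h) and stained with PI/RNase at 37 °C for 30 min. Phase distribution determined by flow cytometry.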

MCF7 [2] = experiment: Induction of apoptosis in human MCF7 cells assessed as late apoptotic cells at 0.125 uM after 24 hrs by Annexin-V FITC/propidium iodide staining based flow cytometry (reference value: 0.255%); assay type: functional
MCF7 [3] = experiment: Downregulation of CyclinB protein expression in human MCF7 cells after 48 hrs by Western blot method; assay type: functional, cell-based
Summary of the method: (§2)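 MCF-7 cells exposed to 0–1 μM compound for 48 h, then lysed on ice. Lysate (20 μg protein) run on 8–12% SDS-PAGE and transferred to PVDF. Probed overnight at 4 °C with primary antibodies, then fluorescent secondaries. Band densities normalized to β-actin. Mean ± SD of three independent experiments.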

MCF7 [4] = experiment: Induction of apoptosis in human MCF7 cells assessed as late apoptotic cells at 0.5 uM after 24 hrs by Annexin-V FITC/propidium iodide staining based flow cytometry (reference value: 0.255%); assay type: functional
MCF7 [5] = experiment: Cell cycle arrest in human MCF7 cells assessed as accumulation at S phase at 0.5 uM after 48 hrs by propidium iodide staining based flow cytometry (reference value: 37.18%); assay type: functional; summary of the method: as §1
BEL-7404 tumor cell line = experiment: Antiproliferative activity against human Bel7404 cells after 48 hrs by MTT assay; assay type: functional, cell-based; settings: BEL-7404, 48 h
Summary of the method: (§3)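 Colorimetric MTT assay. KB-3-1, NCI-H460 and Bel-7404 cells were seeded at 4000 cells/well; resistant KB/CP4, NCI-H460/MX20 and Bel-7404/CP20 were seeded at 7000 cells/well. Cells were pre-incubated 24 h at 37 °C, 5% CO2, then exposed to a compound concentration series for 48 h with DMSO ≤0.25%. Absorbance read at 570 nm. Quadruplicate wells, three repeats; means ± SD.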

MCF7 [6] = experiment: Induction of apoptosis in human MCF7 cells assessed as live cells at 0.25 uM after 24 hrs by Annexin-V FITC/propidium iodide staining based flow cytometry (reference value: 97%); assay type: functional
[7] = Antiproliferative activity against human KB/CP4 cells after 48 hrs by MTT assay; assay type: functional, cell-based; settings: KB/CP4, 48 h; summary of the method: as §3
MCF7 [8] = experiment: Induction of apoptosis in human MCF7 cells assessed as increase in Bad protein expression at 0.5 to 1 uM after 48 hrs by Western blot method; assay type: functional, cell-based
Summary of the method: (§4)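 MCF-7 cells were treated at 0, 0.125, 0.25, 0.5 or 1 μM for 48 h, washed in ice-cold PBS and lysed on ice for 20 min. Lysates were spun at 13,000 g, 4 °C. 20 μg protein was run on SDS-PAGE and blotted to PVDF, probed overnight at 4 °C with primary antibodies, then with fluorescent secondary antibodies. Band density was expressed relative to β-actin; three independent experiments.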

MCF7 [9] = experiment: Induction of apoptosis in human MCF7 cells assessed as decrease in pro-caspase-3 to caspase-3 protein expression ratio after 48 hrs by Western blot method; assay type: functional, cell-based; summary of the method: as §2
MCF7 [10] = experiment: Induction of apoptosis in human MCF7 cells assessed as early apoptotic cells at 0.5 uM after 24 hrs by Annexin-V FITC/propidium iodide staining based flow cytometry (reference value: 2.65%); assay type: functional
Bel-7402 [11] = experiment: Cell cycle arrest in human Bel7402 cells assessed as accumulation at S phase at 2 uM after 48 hrs by propidium iodide staining based flow cytometry (reference value: 8.78%); assay type: functional
MCF7 [12] = experiment: Cell cycle arrest in human MCF7 cells assessed as accumulation at S phase at 0.25 uM after 48 hrs by propidium iodide staining based flow cytometry (reference value: 37.18%); assay type: functional; summary of the method: as §1
Mus musculus [13] = experiment: Toxicity in ICR mouse xenografted with […] cells assessed as changes in body weight at 20 mg/kg/day, iv for 3 weeks measured once in 2 days during compound dosing; assay type: organism-based; settings: in vivo
Summary of the method: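 Mice received 1 × 10^6 tumor cells subcutaneously in the right flank: MCF-7 in male BALB/c nude mice aged six weeks, H22 in male ICR mice aged five weeks. After 7 d they were randomized (six or eight per group). Dosing was 20 mg/kg iv daily in 10% DMF/2% poloxamer/88% saline for 21 or 28 days; saline control. Body weight was recorded every 2 days.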

MCF7 [14] = experiment: Cell cycle arrest in human MCF7 cells assessed as accumulation at G1 phase at 0.5 uM after 48 hrs by propidium iodide staining based flow cytometry (reference value: 49.77%); assay type: functional; summary of the method: as §1
Bel-7402 [15] = experiment: Cell cycle arrest in human Bel7402 cells assessed as accumulation at G1 phase at 0.5 uM after 48 hrs by propidium iodide staining based flow cytometry (reference value: 34.61%); assay type: functional
MCF7 [16] = experiment: Induction of ROS generation in human MCF7 cells at 1 uM after 36 hrs in presence of ROS scavenger NAC by DCF-DA staining based flow cytometry; assay type: functional, cell-based
Summary of the method: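 MCF-7 cells exposed to 0–1 μM compound for 36 h, with DMSO as control; one arm pre-incubated with 2.5 mM NAC. Cells then loaded with DCF-DA at 37 °C for 15 min, harvested and resuspended in PBS. Fraction of DCF-positive cells measured by flow cytometry at Ex 480/Em 525 nm.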

Mus musculus [17] = experiment: Toxicity in Balb/c nude mouse xenografted with human MCF7 cells assessed as morphological changes in spleen at 20 mg/kg/day, iv for 4 weeks by hematoxylin and eosin staining based microscopic method; assay type: organism-based; settings: in vivo, 672 h
Summary of the method: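 Male BALB/c nude mice aged six weeks received 1 × 10^6 MCF-7 cells subcutaneously in the right flank. After 7 d they were randomized and dosed 20 mg/kg iv once daily in 10% DMF/2% poloxamer/88% saline; saline control. Heart, liver, spleen, lung and kidney were fixed in 4% paraformaldehyde, paraffin-embedded, sectioned at 5 μm, H&E stained and examined microscopically.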

MCF7 [18] = experiment: Cytotoxicity against human MCF7 cells at 10 to 50 uM after 24 hrs by LDH assay; assay type: functional, cell-based
Summary of the method: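 Membrane integrity assay on MCF-7 and Bel-7402 cells seeded at ~5 × 10^3 per well for 24 h, then given compounds at 10, 20 or 50 μM. Culture medium collected and assayed with CytoTox-ONE LDH reagent for 10 min, followed by stop solution. Fluorescence read at Ex 560/Em 590 nm. Expressed as percentage of unstimulated cells.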

MCF7 [19] = experiment: Induction of apoptosis in human MCF7 cells assessed as increase in Bax protein expression at 0.5 to 1 uM after 48 hrs by Western blot method; assay type: functional, cell-based; summary of the method: as §4
MCF7 [20] = experiment: Induction of apoptosis in human MCF7 cells assessed as necrotic cells at 0.5 uM after 24 hrs by Annexin-V FITC/propidium iodide staining based flow cytometry (reference value: 0.102%); assay type: functional
MCF7 [21] = experiment: Cell cycle arrest in human MCF7 cells assessed as accumulation at G2/M phase at 0.125 uM after 48 hrs by propidium iodide staining based flow cytometry (reference value: 13.05%); assay type: functional; summary of the method: as §1
Bel-7402 [22] = experiment: Cell cycle arrest in human Bel7402 cells assessed as accumulation at G1 phase at 2 uM after 48 hrs by propidium iodide staining based flow cytometry (reference value: 34.61%); assay type: functional

Question: Which results are given for `C=C1C(=O)[C@]23[C@H](OC(=O)/C=C/c4ccccc4)[C@H]1CC[C@H]2[C@]12C=CCC(C)(C)[C@H]1[C@H](O)[C@]3(O)OC2`?
Answer: Activity (MCF7 [1]): 34.23%; Activity (MCF7 [2]): 9.32%; Activity (MCF7 [3]): Dose-dependent effect; Activity (MCF7 [4]): 30.2%; Activity (MCF7 [5]): 31.9%; IC50 (BEL-7404 tumor cell line): 5.94 µM; Activity (MCF7 [6]): 69.7%; IC50 [7]: 1560 nM; Activity (MCF7 [8]): Active; Activity (MCF7 [9]): Dose-dependent effect; Activity (MCF7 [10]): 13.3%; Activity (Bel-7402 [11]): 10.78%; Activity (MCF7 [12]): 33.9%; Activity (Mus musculus [13]): Non-Toxic; Activity (MCF7 [14]): 43.87%; Activity (Bel-7402 [15]): 34.56%; Activity (MCF7 [16]): inactive; Activity (Mus musculus [17]): Non-Toxic; Activity (MCF7 [18]): inactive; Activity (MCF7 [19]): Active; Activity (MCF7 [20]): 2.18%; Activity (MCF7 [21]): 16.83%; Activity (Bel-7402 [22]): 31.15%

From ChEMBL document CHEMBL3997810, “A Novel Potent Anticancer Compound Optimized from a Natural Oridonin Scaffold Induces Apoptosis and Cell Cycle Arrest through the Mitochondrial Pathway” (J Med Chem, 2017)
